Measured values reported in ChEMBL document CHEMBL1130285, “5-HT1A-versus D2-receptor selectivity of flesinoxan and analogous N4-substituted N1-arylpiperazines” (J Med Chem, 1997).

Columns and labels:
[1] = molecular target: T1, 5-hydroxytryptamine receptor 1A (Homo sapiens, UniProt P08908); assay: In vitro potency at human 5-hydroxytryptamine 1A receptor in inhibiting forskolin-stimulated accumulation of intracellular cAMP; type: functional, cell-based
T1 sequence (P08908 whole entry): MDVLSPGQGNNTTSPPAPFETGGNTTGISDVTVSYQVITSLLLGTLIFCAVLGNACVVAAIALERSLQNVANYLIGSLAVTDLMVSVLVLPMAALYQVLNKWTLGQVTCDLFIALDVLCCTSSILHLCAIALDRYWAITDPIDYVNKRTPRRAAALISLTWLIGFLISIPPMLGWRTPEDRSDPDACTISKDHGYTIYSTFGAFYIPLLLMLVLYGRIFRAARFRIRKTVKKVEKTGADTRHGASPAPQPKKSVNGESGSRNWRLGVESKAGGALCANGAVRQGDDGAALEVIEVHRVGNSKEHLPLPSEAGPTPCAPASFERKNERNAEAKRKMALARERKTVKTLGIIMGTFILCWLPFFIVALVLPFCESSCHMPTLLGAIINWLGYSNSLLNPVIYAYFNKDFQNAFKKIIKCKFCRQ
Procedure, shortened: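 CHO cells stably expressing human 5-HT1A receptor, grown in α-DMEM + 10% fetal calf serum, seeded 3 days before assay. Labelled with [3H]adenine (2 μCi/mL) for 2 h, rinsed with PBS/10 mM IBMX, then stimulated 10 min with forskolin (10^-7 M) plus compound at various concentrations, in quadruplicate. TCA extraction; [3H]cAMP separated on Dowex/alumina columns, scintillation counting. EC50 from three independent experiments.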

[2] = molecular target: T2, 5-hydroxytryptamine receptor 1A (Rattus norvegicus, UniProt P19327); assay: pKi value against rat 5-hydroxytryptamine 1A receptor.
T2 sequence (P19327 whole entry): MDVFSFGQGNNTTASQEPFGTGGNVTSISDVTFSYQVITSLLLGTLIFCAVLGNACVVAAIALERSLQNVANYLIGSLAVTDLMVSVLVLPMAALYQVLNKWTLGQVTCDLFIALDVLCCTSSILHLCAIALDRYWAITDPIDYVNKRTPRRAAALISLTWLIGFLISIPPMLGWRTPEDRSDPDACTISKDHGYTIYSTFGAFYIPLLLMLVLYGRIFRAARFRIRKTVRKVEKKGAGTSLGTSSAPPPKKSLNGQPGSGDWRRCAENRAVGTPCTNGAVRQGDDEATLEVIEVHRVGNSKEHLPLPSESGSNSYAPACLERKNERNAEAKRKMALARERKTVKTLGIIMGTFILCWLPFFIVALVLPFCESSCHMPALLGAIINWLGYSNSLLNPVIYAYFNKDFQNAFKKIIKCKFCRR

[3] = molecular target: T3, D(2) dopamine receptor (Rattus norvegicus, UniProt P61169); assay: pKi value against rat Dopamine receptor D2.
[4] = molecular target: T3, D(2) dopamine receptor; assay: In vitro displacement of [3H]spiperone from Dopamine receptor D2 binding site in rat striatum.
[5] = molecular target: T2, 5-hydroxytryptamine receptor 1A; assay: Binding affinity was evaluated by determining in vitro displacement of [3H]8-OH-DPAT from the central 5-hydroxytryptamine 1A receptor recognition site in rat frontal cortex homogenate.; type: tissue-based
[6] = Partition coefficient (logP); type: physicochemical; settings: octanol/water
Procedure, shortened: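 Retention factor k converted via calibration with 10 reference compounds (log Pow 2.1–5.7). Values below 2.1 extrapolated; interpolated values carry 95% confidence interval ±0.4.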

T3 sequence (P61169 whole entry): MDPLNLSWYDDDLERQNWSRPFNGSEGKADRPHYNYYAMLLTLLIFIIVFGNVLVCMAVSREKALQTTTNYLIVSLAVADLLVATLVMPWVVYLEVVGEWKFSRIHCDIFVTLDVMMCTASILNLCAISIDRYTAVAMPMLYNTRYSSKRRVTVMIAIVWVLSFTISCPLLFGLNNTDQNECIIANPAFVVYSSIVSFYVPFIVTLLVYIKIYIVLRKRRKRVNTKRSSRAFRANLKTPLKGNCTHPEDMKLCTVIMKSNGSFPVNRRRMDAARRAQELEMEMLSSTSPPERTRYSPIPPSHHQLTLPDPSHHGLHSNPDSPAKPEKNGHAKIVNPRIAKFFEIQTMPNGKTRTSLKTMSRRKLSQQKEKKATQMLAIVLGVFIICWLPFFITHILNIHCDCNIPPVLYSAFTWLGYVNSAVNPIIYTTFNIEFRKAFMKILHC

| Structure (SMILES) | EC50 [1] | Ki [2] | Ki [3] | Ki [4] | Ki [5] | logP [6] |
| --- | --- | --- | --- | --- | --- | --- |
| CC1CN(c2cccc3c2OCCO3)CC(C)N1CCNC(=O)c1ccc(F)cc1 (stereo not drawn) | 0.78 nM | – | – | – | – | – |
| COc1ccccc1N1CCN(CCNC(C)=O)CC1 | – | 794 nM | 1000 nM | 1100 nM | 800 nM | 0.5 |
| COc1ccccc1N1CCN(CCNC(=O)c2cccs2)CC1 | – | 1.58 nM | 15.8 nM | 17 nM | 1.6 nM | 2 |
| COc1ccccc1N1CCN(CC/C=C/c2ccc(F)cc2)CC1 | – | 2 nM | 3.98 nM | 4.1 nM | 1.8 nM | 4.7 |
| COc1ccccc1N1CCN(CCNC(=O)c2ccc[nH]2)CC1 | – | 15.8 nM | 63.1 nM | 64 nM | 16 nM | 1.6 |
| COc1ccccc1N1CCN(CCCC(=O)c2ccc(F)cc2)CC1 [FLUANISONE] | – | 1 nM | 2.51 nM | 3.1 nM | 1 nM | 3.6 |
| COc1ccccc1N1CCN(CCNC(=O)c2cccnc2)CC1 | – | 158 nM | 501 nM | 570 nM | 140 nM | 1.2 |
| COc1ccccc1N1CCN(CCNC(=O)c2ccncn2)CC1 | – | 15.8 nM | 251 nM | 250 nM | 15 nM | 1.5 |
| COc1ccccc1N1CCN(CCCOc2ccc(F)cc2)CC1 | – | 3.16 nM | 3.16 nM | 3.3 nM | 3.4 nM | 4.1 |
| c1cc(N2CCNCC2)c2occc2c1 | – | – | – | 780 nM | – | – |
| OC[C@@H]1COc2c(cccc2N2CCNCC2)O1 | – | – | – | > 10000 nM | – | – |
| COc1ccccc1N1CCN(CCCC(O)c2ccc(F)cc2)CC1 (stereo not drawn) [ANISOPIROL] | – | 2.51 nM | 3.16 nM | 3.4 nM | 2.5 nM | 3.4 |
| O=C(NCCN1CCN(c2cccc3c2OCC(CO)O3)CC1)c1ccc(F)cc1 (single isomer, unassigned) [FLESINOXAN] | – | – | – | 140 nM | 1.7 nM | – |
| COc1ccccc1N1CCN(CCNC(=O)c2ccc(F)cc2)CC1 | – | 1 nM | – | – | 1 nM | 2.5 |
| COc1ccccc1N1CCN(CCNC(=O)C2CCCCC2)CC1 | – | 0.794 nM | 12.6 nM | 23 nM | 0.8 nM | 2.8 |
| COc1ccccc1N1CCN(CCCCc2ccc(F)cc2)CC1 | – | 1 nM | 3.16 nM | 3.3 nM | 1.1 nM | 4.8 |
| COc1ccccc1N1CCN(CCOCc2ccc(F)cc2)CC1 | – | 20 nM | 10 nM | 10 nM | 22 nM | 3.6 |
| O=C(NCCN1CCN(c2cccc3ccoc23)CC1)c1ccc(F)cc1 | – | – | – | 5.3 nM | – | – |
| COc1ccccc1N1CCN(CCNC(=S)C2CCCCC2)CC1 | – | 0.316 nM | 6.31 nM | 6.4 nM | 0.32 nM | 3.7 |
| c1ccc(N2CCNCC2)cc1 [PHENYLPIPERAZINE] | – | – | – | 6800 nM | – | – |
| COc1ccccc1N1CCN(CCNC(=N)C2CCCCC2)CC1 | – | 5.01 nM | 126 nM | 130 nM | 4.5 nM | 3.4 |
| COc1ccccc1N1CCN(CCNC(=O)c2ccccc2)CC1 | – | 1.26 nM | 12.6 nM | 13 nM | 1.3 nM | 2.2 |
| COc1ccccc1N1CCN(CCNC(=O)c2ccco2)CC1 | – | 20 nM | 79.4 nM | 73 nM | 18 nM | 1.6 |
| O=C(NCCN1CCN(c2ccccc2)CC1)c1ccc(F)cc1 | – | – | – | – | 4.9 nM | – |
| O=C(NCCN1CCN(c2cccc3c2OCCO3)CC1)c1ccc(F)cc1 | 0.9 nM | – | – | 14 nM | – | – |
